# According to ChEMBL document CHEMBL3621107, “Ring fusion strategy for synthesis and lead optimization of sulfur-substituted anthra[1,2-c][1,2,5]thiadiazole-6,11-dione derivatives as promising scaffold of antitumor agents” (Eur J Med Chem, 2015):
# Assays:
# MCF7 = assay: Cytotoxicity against human MCF7 cells assessed as cell growth at 10 uM after 48 hrs by SRB assay relative to control; format: functional; conditions: MCF7, 48 h, read-out: Activity
# Method in brief: (§1)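 First-stage NCI-60 screen by the NCI Developmental Therapeutics Program. Each compound was tested once at a single concentration of 10 μM against the 60-cell-line panel. Growth percentage was reported for each cell line.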
# OVCAR-3 = assay: Cytotoxicity against human OVCAR3 cells assessed as cell growth at 10 uM after 48 hrs by SRB assay relative to control; format: functional; conditions: OVCAR-3, 48 h, read-out: Activity
# Method in brief: (§2)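 First-stage NCI DTP one-dose screen against the 60 human tumour cell line panel. Compounds were tested at a single 10 μM level, and results are given as growth percentage.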
# SN12C = assay: Cytotoxicity against human SN12C cells assessed as cell growth at 10 uM after 48 hrs by SRB assay relative to control; format: functional; conditions: read-out: Activity; method in brief: as §2
# UO-31 = assay: Cytotoxicity against human UO31 cells assessed as cell growth at 10 uM after 48 hrs by SRB assay relative to control; format: functional; conditions: UO-31, 48 h, read-out: Activity
# Method in brief: (§3)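 NCI-60 one-dose screen run by NCI DTP: each cell line exposed to a single 10 µM dose, and percentage growth recorded against untreated growth.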
# HL-60(TB) = assay: Cytotoxicity against human HL-60(TB) cells assessed as cell growth at 10 uM after 48 hrs by SRB assay relative to control; format: functional; conditions: HL-60, 48 h, read-out: Activity
# Method in brief: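 NCI Developmental Therapeutics Program 60-cell-line screen, first stage: a single dose of 10 μM against the panel, reported as percentage growth.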
# SF-295 = assay: Cytotoxicity against human SF295 cells assessed as cell growth at 10 uM after 48 hrs by SRB assay relative to control; format: functional; conditions: SF-295, 48 h, read-out: Activity; method in brief: as §2
# OVCAR-8 = assay: Cytotoxicity against human OVCAR8 cells assessed as cell growth at 10 uM after 48 hrs by SRB assay relative to control; format: functional; conditions: OVCAR-8, 48 h, read-out: Activity; method in brief: as §2
# A549 = assay: Cytotoxicity against human A549 cells assessed as cell growth at 10 uM after 48 hrs by SRB assay relative to control; format: functional; conditions: A549, 48 h, read-out: Activity; method in brief: as §1
# NCI-H522 = assay: Cytotoxicity against human NCI-H522 cells assessed as cell growth at 10 uM after 48 hrs by SRB assay relative to control; format: functional; conditions: NCI-H522, 48 h, read-out: Activity; method in brief: as §2
# SNB-19 = assay: Cytotoxicity against human SNB19 cells assessed as cell growth at 10 uM after 48 hrs by SRB assay relative to control; format: functional; conditions: SNB-19, 48 h, read-out: Activity; method in brief: as §3
# PC-3 = assay: Cytotoxicity against human PC3 cells after 48 hrs by SRB assay; format: functional, cell-based; conditions: PC-3, 48 h
# Method in brief: (§4)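 Second-stage NCI-60 panel run by the NCI Developmental Therapeutics Program, covering nine tumour subpanels. Five concentrations were tested: 0.01, 0.1, 1, 10 and 100 μM. Percentage growth at each level was plotted against log10 drug concentration. GI50, TGI and LC50 were read from these dose-response curves. Subpanel MID values were divided into the full-panel MID to give selectivity ratios.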
# HOP-62 = assay: Cytotoxicity against human HOP62 cells assessed as cell growth at 10 uM after 48 hrs by SRB assay relative to control; format: functional; conditions: HOP-62, 48 h, read-out: Activity; method in brief: as §1
# UACC-257 = assay: Cytotoxicity against human UACC257 cells assessed as cell growth at 10 uM after 48 hrs by SRB assay relative to control; format: functional; conditions: UACC-257, 48 h, read-out: Activity; method in brief: as §3
# MDA-MB-468 = assay: Cytotoxicity against human MDA-MB-468 cells assessed as cell growth at 10 uM after 48 hrs by SRB assay relative to control; format: functional; conditions: MDA-MB-468, 48 h, read-out: Activity; method in brief: as §2
# SK-MEL-2 = assay: Cytotoxicity against human SK-MEL-2 cells after 48 hrs by SRB assay; format: functional; conditions: SK-MEL-2, 48 h; method in brief: as §4
# HCT-116 = assay: Cytotoxicity against human HCT116 cells assessed as cell growth at 10 uM after 48 hrs by SRB assay relative to control; format: functional; conditions: HCT-116, 48 h, read-out: Activity; method in brief: as §1
# SF-268 = assay: Cytotoxicity against human SF268 cells assessed as cell growth at 10 uM after 48 hrs by SRB assay relative to control; format: functional; conditions: SF-268, 48 h, read-out: Activity; method in brief: as §2
# CAKI-1 = assay: Cytotoxicity against human Caki1 cells assessed as cell growth at 10 uM after 48 hrs by SRB assay relative to control; format: functional; conditions: CAKI-1, 48 h, read-out: Activity; method in brief: as §1
# MOLT-4 = assay: Cytotoxicity against human MOLT4 cells assessed as cell growth at 10 uM after 48 hrs by SRB assay relative to control; format: functional; conditions: MOLT-4, 48 h, read-out: Activity; method in brief: as §2
# NCI-H322M = assay: Cytotoxicity against human NCI-H322M cells assessed as cell growth at 10 uM after 48 hrs by SRB assay relative to control; format: functional; conditions: read-out: Activity; method in brief: as §2
# OVCAR-4 [1] = assay: Cytotoxicity against human OVCAR4 cells assessed as cell growth at 10 uM after 48 hrs by SRB assay relative to control; format: functional; conditions: OVCAR-4, 48 h, read-out: Activity; method in brief: as §2
# SNB-75 = assay: Cytotoxicity against human SNB75 cells assessed as cell growth at 10 uM after 48 hrs by SRB assay relative to control; format: functional; conditions: SNB-75, 48 h, read-out: Activity; method in brief: as §3
# CCRF-CEM = assay: Cytotoxicity against human CCRF-CEM cells assessed as cell growth at 10 uM after 48 hrs by SRB assay relative to control; format: functional; conditions: read-out: Activity; method in brief: as §1
# SR = assay: Cytotoxicity against human SR cells assessed as cell growth at 10 uM after 48 hrs by SRB assay relative to control; format: functional; conditions: read-out: Activity; method in brief: as §3
# MDA-MB-435 = assay: Cytotoxicity against human MDA-MB-435 cells assessed as cell growth at 10 uM after 48 hrs by SRB assay relative to control; format: functional; conditions: MDA-MB-435, 48 h, read-out: Activity; method in brief: as §2
# SF-539 = assay: Cytotoxicity against human SF539 cells assessed as cell growth at 10 uM after 48 hrs by SRB assay relative to control; format: functional; conditions: SF-539, 48 h, read-out: Activity; method in brief: as §2
# OVCAR-4 [2] = assay: Cytotoxicity against human OVCAR4 cells after 48 hrs by SRB assay; format: functional; conditions: OVCAR-4, 48 h; method in brief: as §4
# COLO 205 = assay: Cytotoxicity against human COLO205 cells assessed as cell growth at 10 uM after 48 hrs by SRB assay relative to control; format: functional; conditions: COLO 205, 48 h, read-out: Activity; method in brief: as §1
# RPMI-8226 = assay: Cytotoxicity against human RPMI8226 cells assessed as cell growth at 10 uM after 48 hrs by SRB assay relative to control; format: functional; conditions: RPMI-8226, 48 h, read-out: Activity; method in brief: as §2
# K562 = assay: Cytotoxicity against human K562 cells assessed as cell growth at 10 uM after 48 hrs by SRB assay relative to control; format: functional; conditions: K562, 48 h, read-out: Activity; method in brief: as §1
# NCI/ADR-RES = assay: Cytotoxicity against human NCI/ADR-RES cells assessed as cell growth at 10 uM after 48 hrs by SRB assay relative to control; format: functional; conditions: read-out: Activity; method in brief: as §2
SMILES,growth at 10 µM (MCF7) [%],growth at 10 µM (OVCAR-3) [%],growth at 10 µM (SN12C) [%],growth at 10 µM (UO-31) [%],growth at 10 µM (HL-60(TB)) [%],growth at 10 µM (SF-295) [%],growth at 10 µM (OVCAR-8) [%],growth at 10 µM (A549) [%],growth at 10 µM (NCI-H522) [%],growth at 10 µM (SNB-19) [%],IC50 (PC-3) [µM],growth at 10 µM (HOP-62) [%],growth at 10 µM (UACC-257) [%],growth at 10 µM (MDA-MB-468) [%],growth at 10 µM (HCT-116) [%],growth at 10 µM (SF-268) [%],growth at 10 µM (CAKI-1) [%],growth at 10 µM (MOLT-4) [%],growth at 10 µM (NCI-H322M) [%],growth at 10 µM (OVCAR-4 [1]) [%],further results
O=C1c2ccccc2C(=O)c2c1cc(SCc1ccccc1)c1nsnc21,56.4,25.3,66.1,73.8,70.3,91.6,6.01,102,78.9,94.3,> 15,83.7,58.9,-85.3,53.1,56,73.8,-21,98.4,-68.2,GI50 (SK-MEL-2): 8.58 µM; LC50 (SK-MEL-2): 33.7 µM; TGI (SK-MEL-2): 18.6 µM; growth at 10 µM (SNB-75): 39.6%; growth at 10 µM (CCRF-CEM): 0.65%; growth at 10 µM (SR): 1.25%; growth at 10 µM (MDA-MB-435): -48.3%; growth at 10 µM (SF-539): 68.3%; GI50 (OVCAR-4 [2]): 6.05 µM; LC50 (OVCAR-4 [2]): 29 µM; TGI (OVCAR-4 [2]): 13.2 µM; growth at 10 µM (COLO 205): 103%; growth at 10 µM (RPMI-8226): 43.2%; growth at 10 µM (K562): 10.5%; growth at 10 µM (NCI/ADR-RES): 62.3%
O=C1c2ccccc2C(=O)c2c1cc(Sc1ccc(Cl)cc1)c1nsnc21,86.1,119,87,79.5,87.3,97.3,88.6,104,93.4,105,> 15,102,95.5,46.1,98.2,105,87,59.2,99.5,76.8,growth at 10 µM (SNB-75): 91.7%; growth at 10 µM (CCRF-CEM): 79.3%; growth at 10 µM (SR): 111%; growth at 10 µM (MDA-MB-435): 107%; growth at 10 µM (SF-539): 107%; growth at 10 µM (COLO 205): 121%; growth at 10 µM (RPMI-8226): 90.2%; growth at 10 µM (K562): 94.9%; growth at 10 µM (NCI/ADR-RES): 102%
Cc1cccc(C)c1Sc1cc2c(c3nsnc13)C(=O)c1ccccc1C2=O,68.6,1,67.7,66.7,47.8,91.1,59,90.2,61.4,94.8,6.74,90,86.6,45.9,65,79.5,61,32.6,83.8,4,growth at 10 µM (SNB-75): 69.4%; growth at 10 µM (CCRF-CEM): 34.8%; growth at 10 µM (SR): 35.5%; growth at 10 µM (MDA-MB-435): 96.8%; growth at 10 µM (SF-539): 84.5%; growth at 10 µM (COLO 205): 98.8%; growth at 10 µM (RPMI-8226): 55.6%; growth at 10 µM (K562): 43.1%; growth at 10 µM (NCI/ADR-RES): 59.7%
CC(C)Sc1cc2c(c3nsnc13)C(=O)c1ccccc1C2=O,-68.8,-60.3,-28.6,-28.4,-41.2,-16.6,-22.6,-8.14,-59.5,21.9,3.69,13.2,-91.7,-78.8,-36.7,7.06,-5.68,-54.6,-0.8,-100,GI50 (SK-MEL-2): 0.99 µM; LC50 (SK-MEL-2): 5.87 µM; TGI (SK-MEL-2): 2.42 µM; growth at 10 µM (SNB-75): 9.12%; growth at 10 µM (CCRF-CEM): -45%; growth at 10 µM (SR): -48%; growth at 10 µM (MDA-MB-435): -79.3%; growth at 10 µM (SF-539): -47%; GI50 (OVCAR-4 [2]): 0.36 µM; LC50 (OVCAR-4 [2]): 3.67 µM; TGI (OVCAR-4 [2]): 1.34 µM; growth at 10 µM (COLO 205): 102%; growth at 10 µM (RPMI-8226): -38%; growth at 10 µM (K562): -26.2%; growth at 10 µM (NCI/ADR-RES): -24.9%
